In ChEMBL document CHEMBL5058577, “EUbOPEN Chemogenomics Library 2 (Multiplex)” (2022):

Test system: U2OS
Assay: Multiplex assay against U2OS
Type: toxicity, cell-based
Conditions: human
Outline: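 Four dyes were applied at seeding to live cells: Hoechst33342, BioTracker Green Microtubule Cytoskeleton Dye, MitoTracker Red and Annexin V Alexa Fluor 680. Imaging after compound addition used a CQ1 microscope at 37°C and 5% CO2. CellPathfinder machine-learning gating then sorted cells into Hoechst high-intensity objects or normal cells, normal cells into healthy, pyknosed or fragmented nuclei, and pyknosed cells into mitotic or apoptotic, with tubulin, mitochondrial-mass and membrane-permeability phenotypes given as per cents of healthy-nucleus cells.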

[1] = 12 h, 1 µM, compound concentration 1 uM, replicate 1
[2] = 12 h, 1 µM, compound concentration 1 uM, replicate 2
[3] = 12 h, 10 µM, compound concentration 10 uM, replicate 1
[4] = 12 h, 10 µM, compound concentration 10 uM, replicate 2
[5] = 24 h, 1 µM, compound concentration 1 uM, replicate 1
[6] = 24 h, 1 µM, compound concentration 1 uM, replicate 2
[7] = 24 h, 10 µM, compound concentration 10 uM, replicate 1
[8] = 24 h, 10 µM, compound concentration 10 uM, replicate 2
[9] = 48 h, 1 µM, compound concentration 1 uM, replicate 1
[10] = 48 h, 1 µM, compound concentration 1 uM, replicate 2
[11] = 48 h, 10 µM, compound concentration 10 uM, replicate 1
[12] = 48 h, 10 µM, compound concentration 10 uM, replicate 2

In the case of `CN(C)c1ccnc2sc3c(=O)n(N4CCCCCC4)cnc3c12`, the “Population Apoptotic (%)” value [1] is reported as 81%, the “Population Fragmented Nuclei (%)” value [1] is reported as 19% and the “Population Healthy Nuclei (%)” value [1] is reported as 72%. For the same molecule, the “Population Hoechst High Intensity Objects (%)” value [1] was 1%, the “Population Membrane Permeable-Phenotype (%)” value [1] was 4% and the “Population Mitochondria Different-Phenotype (%)” value [1] was 2%. The “Population Mitotic Cells (%)” value [1] was 18%, the “Population Normal (%)” value [1] was 98% and the “Population Pyknosed Nuclei (%)” value [1] was 7%. For the same molecule, the “Population Tubulin-Different-Phenotype (%)” value [1] was 2%, the “Total Cell Count” value [1] was 284 and the “Population Apoptotic (%)” value [2] was 87%. The “Population Fragmented Nuclei (%)” value [2] was 16%, the “Population Healthy Nuclei (%)” value [2] was 77% and the “Population Membrane Permeable-Phenotype (%)” value [2] was 6%. For the same molecule, the “Population Mitotic Cells (%)” value [2] was 12%, the “Population Pyknosed Nuclei (%)” value [2] was 6% and the “Total Cell Count” value [2] was 132. For the same molecule, the “Population Apoptotic (%)” value [3] was 41%, the “Population Fragmented Nuclei (%)” value [3] was 30% and the “Population Healthy Nuclei (%)” value [3] was 56%. The “Population Hoechst High Intensity Objects (%)” value [3] was 4%, the “Population Membrane Permeable-Phenotype (%)” value [3] was 30% and the “Population Mitochondria Different-Phenotype (%)” value [3] was 14%. For the same molecule, the “Population Mitotic Cells (%)” value [3] was 58%, the “Population Normal (%)” value [3] was 95% and the “Population Pyknosed Nuclei (%)” value [3] was 12%. For the same molecule, the “Population Tubulin-Different-Phenotype (%)” value [3] was 20%, the “Total Cell Count” value [3] was 249 and the “Population Apoptotic (%)” value [4] was 88%. For the same molecule, the “Population Fragmented Nuclei (%)” value [4] was 18%, the “Population Healthy Nuclei (%)” value [4] was 71% and the “Population Hoechst High Intensity Objects (%)” value [4] was 5%. For the same molecule, the “Population Membrane Permeable-Phenotype (%)” value [4] was 23%, the “Population Mitochondria Different-Phenotype (%)” value [4] was 27% and the “Population Mitotic Cells (%)” value [4] was 11%. The “Population Normal (%)” value [4] was 94%, the “Population Pyknosed Nuclei (%)” value [4] was 9% and the “Population Tubulin-Different-Phenotype (%)” value [4] was 22%. For the same molecule, the “Total Cell Count” value [4] was 101, the “Population Apoptotic (%)” value [5] was 87% and the “Population Fragmented Nuclei (%)” value [5] was 16%. For the same molecule, the “Population Healthy Nuclei (%)” value [5] was 72%, the “Population Hoechst High Intensity Objects (%)” value [5] was 2% and the “Population Membrane Permeable-Phenotype (%)” value [5] was 3%. The “Population Mitochondria Different-Phenotype (%)” value [5] was 3%, the “Population Mitotic Cells (%)” value [5] was 12% and the “Population Normal (%)” value [5] was 97%. The “Population Pyknosed Nuclei (%)” value [5] was 10%, the “Population Tubulin-Different-Phenotype (%)” value [5] was 1% and the “Total Cell Count” value [5] was 326. The “Population Apoptotic (%)” value [6] was 72%, the “Population Fragmented Nuclei (%)” value [6] was 15% and the “Population Healthy Nuclei (%)” value [6] was 76%. The “Population Membrane Permeable-Phenotype (%)” value [6] was 6%, the “Population Mitotic Cells (%)” value [6] was 27% and the “Population Pyknosed Nuclei (%)” value [6] was 7%. The “Population Tubulin-Different-Phenotype (%)” value [6] was 4%, the “Total Cell Count” value [6] was 150 and the “Population Apoptotic (%)” value [7] was 68%. The “Population Fragmented Nuclei (%)” value [7] was 28%, the “Population Healthy Nuclei (%)” value [7] was 56% and the “Population Hoechst High Intensity Objects (%)” value [7] was 4%. The “Population Membrane Permeable-Phenotype (%)” value [7] was 22%, the “Population Mitochondria Different-Phenotype (%)” value [7] was 15% and the “Population Mitotic Cells (%)” value [7] was 31%. For the same molecule, the “Population Normal (%)” value [7] was 95%, the “Population Pyknosed Nuclei (%)” value [7] was 15% and the “Population Tubulin-Different-Phenotype (%)” value [7] was 14%. The “Total Cell Count” value [7] was 260, the “Population Apoptotic (%)” value [8] was 100% and the “Population Fragmented Nuclei (%)” value [8] was 11%. The “Population Healthy Nuclei (%)” value [8] was 75%, the “Population Hoechst High Intensity Objects (%)” value [8] was 3% and the “Population Membrane Permeable-Phenotype (%)” value [8] was 23%. The “Population Mitochondria Different-Phenotype (%)” value [8] was 25%, the “Population Mitotic Cells (%)” value [8] was 0% and the “Population Normal (%)” value [8] was 96%. For the same molecule, the “Population Pyknosed Nuclei (%)” value [8] was 13%, the “Population Tubulin-Different-Phenotype (%)” value [8] was 24% and the “Total Cell Count” value [8] was 108. The “Population Apoptotic (%)” value [9] was 90%, the “Population Fragmented Nuclei (%)” value [9] was 17% and the “Population Healthy Nuclei (%)” value [9] was 74%. For the same molecule, the “Population Hoechst High Intensity Objects (%)” value [9] was 2%, the “Population Membrane Permeable-Phenotype (%)” value [9] was 4% and the “Population Mitochondria Different-Phenotype (%)” value [9] was 1%. The “Population Mitotic Cells (%)” value [9] was 9%, the “Population Normal (%)” value [9] was 97% and the “Population Pyknosed Nuclei (%)” value [9] was 8%. The “Population Tubulin-Different-Phenotype (%)” value [9] was 2%, the “Total Cell Count” value [9] was 486 and the “Population Apoptotic (%)” value [10] was 92%. The “Population Fragmented Nuclei (%)” value [10] was 15%, the “Population Healthy Nuclei (%)” value [10] was 72% and the “Population Membrane Permeable-Phenotype (%)” value [10] was 5%. The “Population Mitochondria Different-Phenotype (%)” value [10] was 5%, the “Population Mitotic Cells (%)” value [10] was 7% and the “Population Pyknosed Nuclei (%)” value [10] was 11%. For the same molecule, the “Total Cell Count” value [10] was 239, the “Population Apoptotic (%)” value [11] was 68% and the “Population Fragmented Nuclei (%)” value [11] was 28%. For the same molecule, the “Population Healthy Nuclei (%)” value [11] was 57%, the “Population Hoechst High Intensity Objects (%)” value [11] was 4% and the “Population Membrane Permeable-Phenotype (%)” value [11] was 15%. The “Population Mitochondria Different-Phenotype (%)” value [11] was 11%, the “Population Mitotic Cells (%)” value [11] was 31% and the “Population Normal (%)” value [11] was 95%. For the same molecule, the “Population Pyknosed Nuclei (%)” value [11] was 14%, the “Population Tubulin-Different-Phenotype (%)” value [11] was 7% and the “Total Cell Count” value [11] was 325. The “Population Apoptotic (%)” value [12] was 72%, the “Population Fragmented Nuclei (%)” value [12] was 15% and the “Population Healthy Nuclei (%)” value [12] was 61%. The “Population Hoechst High Intensity Objects (%)” value [12] was 9%, the “Population Membrane Permeable-Phenotype (%)” value [12] was 21% and the “Population Mitochondria Different-Phenotype (%)” value [12] was 19%. For the same molecule, the “Population Mitotic Cells (%)” value [12] was 27%, the “Population Normal (%)” value [12] was 90% and the “Population Pyknosed Nuclei (%)” value [12] was 22%. For the same molecule, the “Population Tubulin-Different-Phenotype (%)” value [12] was 23% and the “Total Cell Count” value [12] was 140.
